Assay outcomes (PubChem BioAssay)
KCNK9 block = human KCNK9 channel inhibition; HEK293 KCNK9, FluxOR thallium flux fluorescence; hits give low values; B-score at 10 µM; hit rate 1.2% among 310,000; AID 488922;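 active = ratio B-score over 3 SD below the library mean, with starting fluorescence within 5 SD of its mean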;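 note: negative B-score means less thallium flux so channel inhibition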
KCNQ1 inh = inhibitors of human KCNQ1 potassium channel; P51787; CHO-K1 KCNQ1, FluxOR thallium flux fluorescence; hits give high values; B-score at 10 µM; hit rate 1.3% among 310,000; AID 2642;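 active = compounds whose thallium flux B-score, printed positive for inhibition, exceeds three library SD while starting fluorescence stays within three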;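 note: channel opened by potassium depolarization with thallium stimulus after 20 min compound exposure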
hERG rescue = shields human hERG channel from block by proarrhythmic agents. Q12809. hit rate 0.51% among 310,000. CHO-hERG, FluxOR thallium flux, dofetilide IC70 present. activation (rescue from dofetilide block), less the hit threshold, % at 10 µM;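 active = activation above the mean of controls blocked by dofetilide plus 5 SD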;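 note: thallium influx through hERG after potassium depolarization seen as dye fluorescence rise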
KCNQ1 act = potentiates or activates the human KCNQ1 potassium channel; hit rate 0.35% among 310,000; AID 2648; CHO-K1 KCNQ1, thallium flux FluxOR fluorescence; hits give high values; B-score at 10 µM;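 active = fluorescence ratio B-score, a plate-corrected score, at least three library SD, with initial intensity B-score within 5 SD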
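Assay system: CHO-K1 cells stably expressing KCNQ1; Medium: assay buffer with matched DMSO; Also added: K+/Tl+ depolarizing stimulus; Dosing: single dose; Timing: dye 90 min, compound 20 min, room temperature; Measured by: kinetic FluxOR thallium fluorescence, 10-s 1-Hz baseline, 110-s post-stimulus read; Read-out: peak-minus-minimum fluorescence over initial fluorescence, negative-control normalized, B-scored.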
Kir21 block = inhibitors of mouse Kir2.1 inward-rectifier potassium channel; HEK293-Kir2.1, FluxOR thallium flux fluorescence; hits give low values; B-score at 10 µM; hit rate 0.85% among 310,000;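 active = fluorescence ratio B-score at or below minus 3 SD of library scores, with starting-brightness B-score within 2 SD, cut at about -4.2 in these data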;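 note: channel flux triggered by added potassium and thallium sulfate stimulus; B-score of peak minus minimum fluorescence over baseline after thallium stimulus; more negative B-score means stronger Kir2.1 block with less thallium influx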
KCNK3 inh = human KCNK3 channel inhibition, primary screen. CHO-KCNK3 thallium flux, FluxOR fluorescence; hits give low values. hit rate 0.84% among 340,000. AID 602410. B-score at 10 µM;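 active = B-score under library mean minus 4 SD, starting fluorescence ratio at most library mean plus 5 SD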;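 note: more negative B-score means stronger inhibition of thallium flux through KCNK3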
Hits are given with their value; . = inactive; / = not tested or not shown. Rows were chosen to be rich in hits. Some 3.8% of all compounds tested hit in one or more screens of this group.

SMILES	KCNK9 block	KCNQ1 inh	hERG rescue	KCNQ1 act	Kir21 block	KCNK3 inh
O=C(N/N=C/c1cccnc1)c1ccccc1Br	.	.	.	.	.	.
COc1ccc(CN(C(=O)c2nsc(Cl)c2Cl)C(C(=O)NC2CCCC2)c2ccc(C)cc2)cc1 (stereo not drawn)	.	11	.	.	.	.
NC(=O)/C=C\c1cn(-c2ccccc2)nc1-c1ccc2c(c1)OCCO2	.	.	.	.	.	.
CC(C)NC(=NCc1ccc(Cl)cc1Cl)Nc1ccccc1	.	6	.	.	.	.
Cc1oc2ccc(O)c(CN(C)C)c2c1C(=O)c1ccccc1	.	.	.	.	.	.
COc1ccccc1Nc1nc(-c2sc(NC(=O)c3cccc(Cl)c3)nc2C)cs1	.	.	.	.	.	/
CC(C)c1cc(NCCN2CCOCC2)n2c(nc3ccccc32)c1C#N	/	/	/	/	/	-9.2
O=C(NC(=S)N1CCN(Cc2ccc3c(c2)OCO3)CC1)c1ccc(Cl)cc1	.	.	24	11	.	.
CC1CCN(c2nc(CN3CCCCC3)nc3scc(-c4ccccc4)c23)CC1	.	.	.	.	-7.6	.
CN(C)CCOc1ccc2ccccc2c1	.	.	.	.	.	.
O=C(Nc1cc([N+](=O)[O-])ccc1O)NC1CCS(=O)(=O)C1 (stereo not drawn)	/	/	/	/	/	.
CN1C(=O)c2c(sc3c2CCCC3)NC1c1ccccc1O (stereo not drawn)	.	.	.	.	.	/
CCOC(=O)c1ccc(CN(Cc2ccccc2)S(=O)(=O)c2cccc([N+](=O)[O-])c2)cc1	.	.	.	.	.	.
O=C(Oc1cc2oc(=O)cc(-c3ccccc3)c2cc1Cl)C1CCCCC1	.	.	.	.	.	.
Nc1sc(-c2ccccc2)n[n+]1Cc1cccc2cccnc12	.	.	.	.	-7.04	.
CN(CC(=O)Nc1ccc(F)cc1)C(=O)c1cn(-c2ccccc2)nc1-c1cccs1	/	/	/	/	/	.
CCOc1cc(N2CCOCC2)c(OCC)cc1NC(=O)CN1C(=O)C2CC=CCC2C1=O (stereo not drawn)	.	.	7.2	.	.	.
CCOC(=O)c1c(NC(=O)CSc2nnnn2C)sc(CC)c1C	-6.8	.	.	.	.	.
COC(=O)c1ccc(Oc2ccc(S(=O)(=O)N3CCCCC3)cc2N)cc1	.	.	.	.	.	.
CC1CN(C(=S)NC(=O)c2ccc(Cl)cc2)CC(C)O1 (stereo not drawn)	.	.	6.4	.	.	.
COc1ccc(-n2cnc3c(sc4nccc(N(C)C)c43)c2=O)cc1	.	.	.	.	.	.
COc1ccc(NS(=O)(=O)c2ccc(C(=O)N3CCCCCC3)cc2)cc1	/	/	/	/	/	.
Cc1cccc(-c2noc(CCC(=O)N3CCN(c4cc(C)ccc4C)CC3)n2)c1	/	/	/	/	/	-9.8
CCOC(=O)C1CCN(C(=O)Nc2cccc(Cl)c2)CC1	.	.	.	.	.	.
CC(NC(=O)Cn1cc(C(=O)C2CC2)c2ccccc21)c1ccccc1 (stereo not drawn)	.	.	.	.	.	.
SMILES	KCNK9 block	KCNQ1 inh	hERG rescue	KCNQ1 act	Kir21 block	KCNK3 inh
CSC1=NSC2=NC(=O)/C(=C\c3coc4ccccc4c3=O)C(=N)N12	/	/	/	/	/	.
CCN(Cc1ccccc1)C(=O)COC(=O)CNS(=O)(=O)c1ccc(C)cc1	.	.	.	.	.	.
Cc1ccc(CN2C(=O)NC(Cc3c[nH]c4ccccc34)C2=O)cc1 (stereo not drawn)	.	.	.	.	-4.3	.
Cc1cc(C)c(S(=O)(=O)N2CCN(c3ccc([N+](=O)[O-])c(NCc4ccco4)c3)CC2)c(C)c1	.	.	4.7	.	.	.
CC(Sc1nnc(Cn2c(=O)sc3ccccc32)n1C)c1ccccc1 (stereo not drawn)	.	.	.	.	-4.2	.
O=C(Nc1cccnc1)Nc1cccc([N+](=O)[O-])c1	.	6	.	.	.	.
CN(C(=O)CSc1ncn[nH]1)C1(C#N)CCCCC1	/	/	/	/	/	.
Cc1cccc(NC(=O)CSc2cccc[n+]2[O-])c1C	/	/	/	/	/	.
C=CCn1c(SCC(=O)c2ccc(O)c(O)c2)nnc1-c1ccc(C)cc1	/	/	/	/	/	.
CN(C)c1ccc(N2C(=O)CSC2=S)cc1	.	.	6.8	.	.	.
CN(C)/N=C/c1ccc([N+](=O)[O-])cc1[N+](=O)[O-]	.	.	.	.	.	.
CCOC(=O)CSc1ccc(S(=O)(=O)N(CC)CC)cc1[N+](=O)[O-]	-6.8	.	.	.	.	.
CCCOc1ccc(C(=O)N/N=C/c2c[nH]c3ccc(Br)cc23)cc1	.	.	.	.	.	.
COc1cccc(CNc2ccc(S(N)(=O)=O)cc2)c1OCc1ccccc1F	.	.	.	.	-5.1	.
Nc1ccc(C#Cc2ccc3oc4ccccc4c(=O)c3c2)cc1	.	.	.	.	.	.
O=C(COC(=O)c1cccs1)NCCN1C(=O)CSC1=O	.	.	.	.	.	.
COc1ccc(Nc2nc(N)nc(CN3CCC(Cc4ccccc4)CC3)n2)cc1	.	.	.	.	-4.4	.
c1ccc(C2OC3c4cccc5cccc(c45)C3N2c2ccccc2)cc1 (stereo not drawn)	-7.88	.	.	.	.	.
CCCCc1nc(Cl)c(C#N)c2c1CSC(C)(C)C2	.	.	.	.	.	.
CCC(=O)c1cn(CC(=O)Nc2cccc(C)c2C)c2ccccc12	.	.	.	.	.	.
Cc1ccc(S(=O)(=O)N2CCOCC2)cc1C(=O)Nc1cccc(S(=O)(=O)N2CCCC2)c1	.	.	.	.	.	.
O=C(NC(Cc1ccccc1)C(=O)N1CCCCC1)c1ccccc1 (stereo not drawn)	.	.	.	.	.	.
CN(CCc1cnn(C)c1)Cc1nc(Cc2ccccc2)no1	.	.	.	.	.	.
O=C(/C=C/c1cccc(Br)c1)c1ccc2c(c1)OCO2	-7.8	.	.	.	.	.
O=C(Nc1cccs1)Nc1c(F)c(F)c(F)c(F)c1F	.	.	.	.	.	.
Cc1cccc(CN2CCCC(C(=O)Nc3ccccc3Oc3cccnc3)C2)c1 (stereo not drawn)	.	.	.	.	-5.51	.
CCC(C)NCCOc1ccc(C(C)(C)c2ccccc2)cc1 (stereo not drawn)	.	.	.	.	-12	.
COC(=O)Cn1c2c(c3cc(C)ccc31)CCCC2NC(C)c1ccccc1 (stereo not drawn)	.	.	4.9	.	.	.
FC(F)C(F)(F)C(F)(F)C(F)(F)c1cc(-c2ccccc2)n[nH]1	-7.8	.	.	.	.	.
CN(C)CCc1cc2c(c3c1ccc1ccccc13)OCO2	.	.	.	.	-11	.
